# Screening results from PubChem.
# FAK inh: FAK kinase inhibitors, primary screen, biochemical | hit rate 0.84% among 97,000 | Focal adhesion kinase 1 (Homo sapiens), Q05397 | biochemical FAK kinase activity assay | inhibition, %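 (tested at 7 µM)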 | AID 727, 2007; in the data active = inhibition above about 19%;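 also: 0% = DMSO and 100% = reference compound high control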
# Target sequence (Q05397 whole entry, looked up): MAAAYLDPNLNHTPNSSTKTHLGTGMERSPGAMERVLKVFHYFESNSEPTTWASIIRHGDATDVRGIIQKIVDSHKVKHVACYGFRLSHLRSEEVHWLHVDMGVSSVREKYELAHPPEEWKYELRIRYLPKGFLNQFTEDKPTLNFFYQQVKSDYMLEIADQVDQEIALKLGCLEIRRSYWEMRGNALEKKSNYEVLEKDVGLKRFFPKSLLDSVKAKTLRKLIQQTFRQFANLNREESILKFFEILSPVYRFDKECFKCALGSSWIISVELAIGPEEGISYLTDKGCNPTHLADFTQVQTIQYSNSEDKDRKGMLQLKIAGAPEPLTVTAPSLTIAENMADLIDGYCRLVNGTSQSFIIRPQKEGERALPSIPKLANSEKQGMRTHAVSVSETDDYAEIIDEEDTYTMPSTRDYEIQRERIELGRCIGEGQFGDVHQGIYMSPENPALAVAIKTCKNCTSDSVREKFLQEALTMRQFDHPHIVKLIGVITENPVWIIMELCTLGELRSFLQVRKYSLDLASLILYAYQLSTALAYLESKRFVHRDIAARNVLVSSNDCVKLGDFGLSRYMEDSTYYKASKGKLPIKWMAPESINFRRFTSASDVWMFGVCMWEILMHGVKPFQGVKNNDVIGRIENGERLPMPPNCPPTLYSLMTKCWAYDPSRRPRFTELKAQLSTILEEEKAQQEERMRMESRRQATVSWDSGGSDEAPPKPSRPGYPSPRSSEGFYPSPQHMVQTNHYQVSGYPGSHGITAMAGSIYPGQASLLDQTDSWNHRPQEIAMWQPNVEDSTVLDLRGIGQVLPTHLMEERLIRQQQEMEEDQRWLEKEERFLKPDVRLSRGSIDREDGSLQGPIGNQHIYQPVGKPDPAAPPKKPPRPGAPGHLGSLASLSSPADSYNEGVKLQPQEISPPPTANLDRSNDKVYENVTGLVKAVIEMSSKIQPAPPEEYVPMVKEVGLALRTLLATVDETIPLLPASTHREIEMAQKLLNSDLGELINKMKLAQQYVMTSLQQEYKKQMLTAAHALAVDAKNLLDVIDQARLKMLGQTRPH
# E-sel TNF inh: E-selectin induction blockers in HUVEC – imaging, immunofluorescence, high content, primary screen | AID 1246, 2008 | HUVEC TNFa-induced E-selectin immunofluorescence | hit rate 0.71% among 120,000 | inhibition, % at 2 µM;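 active = inhibition above the batch mean plus 3 SD, and confirmed as a hit on visual image review, cut at about 43% in these data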;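 also: 0% = TNF-stimulated DMSO wells and 100% = unstimulated control wells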
# F-actin modifier: modifiers of F-actin cytoskeleton organization, primary screen, imaging, HUVEC, phalloidin staining, high-content imaging | HUVEC TNFa F-actin phalloidin imaging | inhibition, % at 2 µM | hit rate 0.18% among 91,000 | AID 836, 2007;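 active = inhibition above the batch mean plus 3 SD and confirmed as a hit by visual image inspection, cut at about 30% in these data, passing the limit was not always enough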
# PLK1 kinase inh: human PLK1 kinase inhibitors, primary screen, biochemical, TR-FRET. Serine/threonine-protein kinase PLK1 (Homo sapiens), P53350. recombinant PLK1 kinase, TR-FRET peptide phosphorylation. inhibition, % at 10 µM. hit rate 0.53% among 97,000. AID 619, 2007;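 active = inhibition of 50% or more in the single-concentration screen; inactive = inhibition below 50%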;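 also: 0% = DMSO max control and 100% = H-89 dihydrochloride min control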
# Plk1 PBD FP: Plk1 polo box domain binding inhibitors, primary screen, biochemical, fluorescence polarization. Serine/threonine-protein kinase PLK1 (Homo sapiens), P53350. Plk1 PBD phosphopeptide binding. inhibition, %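 (tested at about 20 µM)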. hit rate 0.13% among 97,000. AID 693, 2007; in the data active = inhibition above about 34%, passing the limit was not always enough
# HIV Rev-RRE inh: HIV-1 Rev-RRE binding inhibitors, primary screen, biochemical, FRET, protein-RNA interaction | Rev peptide-RRE RNA binding | inhibition, % at 8 µM | hit rate 0.79% among 97,000 | AID 704, 2007;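 active = inhibition above the screen-wide mean plus 3 SD, cut at about 35% in these data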;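 also: 0% = median DMSO wells and 100% = median Neomycin B control wells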
#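 Assay system: Rev peptide and RRE RNA, both fluorescently labelled; times: 5 min preincubation and 15 min binding, 25 °C; detection: FRET, ex 480 nm, em 540 and 671 nm; read-out basis: % inhibition from 671/540 nm acceptor-to-donor ratio, scaled between controls; benchmarks: DMSO low control, neomycin B high control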
# Numbers without * were called inactive; · = no result shown; [ ] = remark or other dose. In the library only some 2.2% were active in any assay of this set; here they are far more common.
SMILES,FAK inh,E-sel TNF inh,F-actin modifier,PLK1 kinase inh,Plk1 PBD FP,HIV Rev-RRE inh
CCOc1cc(CNc2ccc3c(c2)OCCO3)cc(Br)c1OC,3,-34,39*,-15,-13,-6
O=C(Nc1nnc(-c2ccco2)s1)C1CCN(S(=O)(=O)c2ccc(Cl)cc2)CC1,-6,-17,-5,-12,-12,6
O=C(Nc1cccc(-c2cn3ccccc3n2)c1)c1cccc(Cl)c1,0,57*,26,-8,-18,1
CC(=O)N(c1nc(CCl)cs1)c1c(C)cc(C)cc1C,·,-23,·,·,·,·
c1ccc(C2=Nc3cccnc3C(c3ccccc3)=NN2)cc1,·,-39,·,·,·,·
CCCCC1(C)OC(=O)C(=Cc2ccc(N(C)C)cc2)C(=O)O1 (stereo unspecified),-5,-13,4,-12,-9,54*
Cc1ccc(C(CC(=O)O)Nc2nc(N3CCOCC3)nc(N3CCOCC3)n2)cc1 (stereo unspecified),·,-14,·,·,·,·
CCn1c(SCc2nc(-c3cccs3)no2)nnc1-c1c[nH]c2ccccc12,0,-5,16,-6,14,7
CC1C/C(=C/c2cccn2C)C(=O)/C(=C/c2cccn2C)C1 (stereo unspecified),-1,-18,5,-12,-210,136*[fluorescence artefact?]
COc1ccc(/C=N/n2cc(-c3ccc(OC)cc3)nc2N)cc1,3,-21,2,-6,-11,10
CC1(C)Cc2c(sc3ncn4nc(-c5ccco5)nc4c23)CO1,33*,7,2,-8,-16,3
O=C(CCNc1n[nH]c(=O)[nH]c1=O)N/N=C\c1cccc(OCc2ccccc2)c1,·,-1,·,·,·,·
O=C(/C=C/c1ccc(F)cc1)NC(=S)Nc1ccccc1C(=O)NC1CCCCC1,4,54*,·,-11,-1,2
O=C(COC(=O)/C=C/C(=O)OCC(=O)NC12CC3CC(CC(C3)C1)C2)NC12CC3CC(CC(C3)C1)C2,·,24,·,·,·,·
COc1ccc(/C=N/n2cc(-c3ccccc3)nc2N)cc1,·,65*,·,·,·,·
COc1ccc(-c2nnc(SCC(=O)Nc3ccc4c(c3)OCCO4)n2N)cc1OC,-3,31,-10,1,9,0
O=C(Cc1cccs1)NNC(=S)NC(=O)c1ccc(F)c(F)c1,·,76*,·,·,·,·
N=C1c2ccccc2CN1NC(=O)CC12CC3CC(CC(C3)C1)C2,·,15,·,·,·,·
O=C(N/N=C/c1cc(Br)ccc1O)C(=O)Nc1ccccc1OC(F)(F)C(F)F,-6,5,-9,-13,2,49*
CC(=O)Nc1ccc(-c2csc(Nc3ccc(S(N)(=O)=O)cc3)n2)cc1,·,4,·,·,·,·
Cc1ccc(OCCSc2nc(NC(C)C)nc(NC(C)C)n2)cc1,·,-1,·,·,·,·
CCOC(=O)CSc1nc(N)cc(=O)[nH]1,1,77*,25,-9,20,10
CCN1C/C(=C\c2cccc([N+](=O)[O-])c2)C(=O)/C(=C/c2cccc([N+](=O)[O-])c2)C1,·,100*,·,·,·,·
O=C1NC(=S)N/C1=C/c1cc([N+](=O)[O-])ccc1O,-2,0,16,-5,-35,111*[fluorescence artefact?]
CCn1cc(C(=O)N(CCC(C)C)c2c(N)n(Cc3ccccc3)c(=O)[nH]c2=O)c(=O)c2ccc(C)nc21,·,-4,·,·,·,·
SMILES,FAK inh,E-sel TNF inh,F-actin modifier,PLK1 kinase inh,Plk1 PBD FP,HIV Rev-RRE inh
CCOC(=O)c1nnc(-c2ccc(C)cc2)nc1Oc1ccccc1Cl,0,28,10,-1,-35,12
Cc1noc(C)c1S(=O)(=O)N1CCC(C(=O)N2CCN(Cc3ccc4c(c3)OCO4)CC2)CC1,·,73*,·,·,·,·
Cc1ccc(C(=O)NCCn2c(N)c(C#N)c3nc4ccccc4nc32)cc1,·,-1,·,·,·,·
O=c1[nH]c2cccnc2n1Cc1ccccc1,0,-9,35*,-11,-6,14
O=[N+]([O-])c1ccc(COc2cccc(CNc3ccc(Br)cc3)c2)cc1,·,-19,·,·,·,·
COc1ccc(C(=O)N(C)c2c(C)n(C)n(-c3ccccc3)c2=O)cc1OC,·,2,·,·,·,·
C/C(CC(=O)Nc1ccc2c(c1)OCO2)=N\NC(=O)C(c1ccccc1)c1ccccc1,·,6,·,·,·,·
COc1ccc(Nc2cc(C(=O)NCCCN3CCOCC3)c3ccccc3n2)cc1OC,11,14,35*,3,26,7
Cc1ccc(C(C(=O)NCc2ccco2)N(C(=O)Cc2cccs2)c2cccnc2)cc1 (stereo unspecified),·,-23,·,·,·,·
COc1cccc(N2CC(C(=O)Nc3nnc(SCC(=O)c4ccccc4)s3)CC2=O)c1 (stereo unspecified),·,61*,·,·,·,·
COCC(=O)N(c1ccccc1)C(C)C(=O)OC (stereo unspecified),·,-10,·,·,·,·
CC1(C)CC(=O)C2=C(C1)Nc1ccccc1NC2c1ccccn1 (stereo unspecified),·,-52,·,·,·,·
O=C(NCc1cccc(C(F)(F)F)c1)C1CC(c2c(Cl)cccc2Cl)=NO1 (stereo unspecified),-2,11,-21,-3,1,9
CC1(C)CC(=O)C(C=NCC2CCCO2)=C(O)C1 (stereo unspecified),2,80*,12,-14,14,2
CCOC(=O)c1nnc(-c2ccc(C)cc2)nc1Oc1ccc(Cl)cc1Cl,2,63*,11,-11,-24,6
Cc1nc2ccc3nc(NC(=O)c4ccc5c(c4)OCCO5)sc3c2s1,-78,-9,-1,-41,1,2
CS(=O)(=O)Nc1nc2n(n1)C(c1ccccc1)C=C(c1ccc(Br)cc1)N2 (stereo unspecified),5,-38,19,-23,-43,61*
COc1ccc(C(=O)NC2(C(F)(F)F)NC(=O)N(CCCc3ccccc3)C2=O)cc1OC (stereo unspecified),·,15,·,·,·,·
COc1ccc(-c2nc(CN3CCCCC3c3nccn3C)c(C)o2)c(C)c1C (stereo unspecified),·,-11,·,·,·,·
Cc1ccc(N)cc1S(=O)(=O)N(C)C,·,55*,·,·,·,·
Cc1cc2c(cc1C)NC(c1c(C)n(C)n(-c3ccccc3)c1=O)C1=C(CC(C)(C)CC1=O)N2 (stereo unspecified),-3,6,-6,-8,4,107*[fluorescence artefact?]
Cc1cc2oc(=O)cc(CN3CCc4ccccc43)c2cc1Cl,-2,·,10,-9,-6,3
CC(=O)C1=C(C)NC(SCc2cccc3ccccc23)=C(C#N)C1c1ccco1 (stereo unspecified),·,67*,·,·,·,·
CCN(CC)S(=O)(=O)c1ccc(NC(=O)CC(NC(C)=O)c2ccccc2)cc1 (stereo unspecified),0,15,-23,-38,7,-6
CCOC(=O)CCSc1nc(-c2ccc3c(c2)OCO3)cc(C(F)(F)F)c1C#N,-2,·,-28,-35,3,17
CN1CCC2(CC1)C1CN(C)CC=C1C(C#N)=C(N)C2(C#N)C#N (stereo unspecified),-7,·,9,9,-8,74*
Cc1ccc(C2C=C(c3ccc4c(c3)OCO4)Nc3ncnn32)cc1 (stereo unspecified),-3,·,·,-1,-31,29
O=C1/C(=C/c2cccs2)SC(=S)N1c1ccccc1,-10,56*,-2,0,-35,7
O=C(Cc1c(Cl)cccc1Cl)Nc1cccnc1,·,-9,·,·,·,·
